From ChEMBL document CHEMBL4513216, “Probing the Open Global Health Chemical Diversity Library for Multistage-Active Starting Points for Next-Generation Antimalarials” (ACS Infect Dis, 2020)

assay: Toxicity liver stage against HepG2, at 10uM; format: cell-based; parameters: test concentration 10 uM, cell line HepG2-A16-CD81EGFP; conditions: human, HepG2-A16-CD81EGFP cells; read-out: INHIBITION
Summary of the method: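 Uninfected HepG2-A16-CD81EGFP cells, 3 × 10^3 per well, 1536-well, plated on prespotted compound at 10 μM final, parasite-free screening media added to match infected plates; puromycin 10 μM positive, DMSO 0.5% negative; run in parallel with 48 h PbLuc assay at 37 °C, 5% CO2; viability by CellTiter-Glo luminescence, normalized to controls.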

SMILES | cytotoxicity at 10 µM [%]
Cc1ccccc1CSCCn1nc2ccccn2c1=O | 2.57
CC(C)(C)CC(=O)N[C@@H]1CO[C@H](CNC(=O)c2ccncc2)[C@H]1O | -3.81
COCCN1C[C@H]2CN(Cc3cccc(OC(F)(F)F)c3)CCN2C1=O | 2.67
CC1(C)CC(NC(=O)c2cnn(-c3ccccc3F)c2N)CC(C)(C)N1 | -4.14
O=C(NCC(=O)N1CCCC1)c1nc(Cc2c(Cl)cccc2Cl)no1 | 2.63
COCCCNC(=O)Cc1cc(-c2ccccc2)on1 | -7.39
O=C(NCCS(=O)(=O)N1CCN(c2ncccn2)CC1)C1CCCC1 | -3.91
Cc1ccc(Cl)cc1NC(=O)C1CSc2ncc(C)c(=O)n2C1 (configuration not stated) | 1.42
Cc1cccc(NC(=O)c2ccc(-n3cncn3)nn2)n1 | -0.895
Cc1nc(COCc2nc3c(o2)CN(C(=O)c2ccoc2)C3)cs1 | -1.95
Fc1cnc(N2CC[C@@H](N3CCOCC3)[C@@H]2Cc2ccccc2)nc1 | 3.67
O=c1cc(CNS(=O)(=O)C2CC2)nc2n1CCCNC2 | 7.83
CN(C)CCNC(=O)c1ccc2c(-c3nccs3)noc2c1 | 9.28
CCS(=O)(=O)N1CCN(C(=O)NC(C)C)CC2(CC(=O)N(C)C2)C1 (configuration not stated) | 6.62
COCCC1COC2(CCN(C(=O)C3CCCC3)CC2)C1 (configuration not stated) | 6.13
Cc1ccc(N2CCc3sc(C(=O)N4CCOCC4)cc32)nn1 | -0.142
CS(=O)(=O)N1CCc2sc(C(=O)NCc3ccccc3)cc21 | 0.997
COCC(=O)N1CCc2c(CNS(C)(=O)=O)n[nH]c2C1 | 4.32
CC1CCN(S(=O)(=O)c2cccn(CC(=O)NC3CCCC3)c2=O)CC1 | -14.6
CCC1=N[C@@]2(CC[C@@H]3CN(C(=O)Nc4ccc(F)cc4)C[C@@H]32)C(=O)N1 | -24
O=c1c2cnc(N3CCCCC3)nc2ccn1Cc1ccco1 | -9.69
NCc1n[nH]c(-c2ccc(Br)cc2)n1 | 19.7
Cc1nc(C(=O)N2CCCC2c2cncc(CN3CCCC3)n2)co1 (configuration not stated) | 8.99

SMILES | cytotoxicity at 10 µM [%]
COCC(=O)N1CCCC1(C)c1nc(C)cc(O)n1 (configuration not stated) | -28.5
Cc1cc(O)nc(C2CN(CC3(O)CCOCC3)CCO2)n1 (configuration not stated) | -18.3
CC(C)c1ncc(CNC2(c3ccc(Cl)cc3)CC2)cn1 | -32.3
CNc1cncc(C2CCCN2S(=O)(=O)c2ccccc2F)n1 (configuration not stated) | -15.1
CCc1c(C)nc2cc(C3CCN(Cc4cccnc4)C3)nn2c1O (configuration not stated) | -25.4
CCS(=O)(=O)Nc1ccc2[nH]c(C3CCC3)nc2c1 | -13.2
CC(C)n1cnnc1SCCN(C)c1ccccc1 | 2.96
CNS(=O)(=O)c1cccc(CNC(=O)CCc2ccsc2)c1 | 13.5
CC1(C)COCCN1C(=O)CCc1nc(-c2ccccn2)no1 | -4.59
CCOCCNCC1CCN(CCO)CC1 | -1.46
CC(C)c1noc(CCNC(=O)NCC2Cc3ccccc3O2)n1 (configuration not stated) | 7.4
Cc1cccc(Oc2ccccc2CNC(=O)C2CCNC(=O)C2)c1 (configuration not stated) | 3.6
N#Cc1ccc(SCCC(=O)NC(N)=O)cc1 | -2.66
COc1cc(CNC2CCCN(c3ncccn3)C2)cc2c1OCO2 (configuration not stated) | 6.26
Cc1noc(CCNC(=O)NCc2ccc(OC3CCCC3)cc2)n1 | 13.2
COc1ccsc1C(=O)NCCNc1ccccc1 | -4.15
COc1ccc(CNC(=O)N2CCCC(Nc3ccccc3)C2)cn1 (configuration not stated) | -4.57
CCNC(=O)CCC(=O)NC(Cc1ccccc1)c1sccc1C (configuration not stated) | -6.69
CC(=O)c1ccc(C(=O)Nc2ccnc(N(C)C)n2)cc1 | 2.49
CC(=O)N(C)Cc1cccc(NC(=O)CCCc2nc(C(C)C)no2)c1 | -2.07
O=C(CCc1ncc(-c2ccc(F)cc2)o1)NCCN1CCOCC1 | 10.6
N#Cc1ccnc(N2CCN(CC(O)c3ccc(F)c(F)c3)CC2)c1 (configuration not stated) | 2.8
O=C(Nc1cccc(N2CCN(CC3CC3)CC2)c1)C1CCCO1 (configuration not stated) | -1.23

SMILES | cytotoxicity at 10 µM [%]
O=S(=O)(CCCN1CCOC(Cn2cccn2)C1)c1ccccc1 (configuration not stated) | -2.54
Cc1nn(C)c(N2CCOCC2)c1CNC(C(N)=O)c1ccccc1 (configuration not stated) | -6.86
O=S(=O)(NCCN1CC=CC1)c1cncc(Cl)c1 | -2.42
Cn1cnn(Cc2ccccc2F)c1=O | -3.09
CCC(Nc1ccc(Oc2ccccc2OC)cc1)C(N)=O (configuration not stated) | 1.77
CN1CCC(NC(=O)Nc2ccc(F)c(-n3cccc3)c2)C1=O (configuration not stated) | -135
NC(=O)C1CN(C(=O)NCC2(c3ccc(F)cc3)CCC2)CCO1 (configuration not stated) | -5.07
CS(=O)(=O)NCC1CCCN(Cc2ccccc2F)C1 (configuration not stated) | -3.65
CCc1nsc(N2CCN(Cc3ccno3)CC2)n1 | -8.95
O=C(CCc1nccs1)N1CCC(C(=O)O)(c2ccccc2)CC1 | 1.75
CN1C(=O)CCN(C(=O)C2CC=CC2)c2ccccc21 | 8.96
COCCNC(=O)NC(=O)CNc1c(F)cccc1N1CCCC1 | -2.05
Cc1ccc(C(CNCc2ccncc2)N2CCOCC2)s1 (configuration not stated) | -14.6
CCNC(=O)NC(=O)CSC(C)c1ccccc1F (configuration not stated) | 15.6
Cc1cccc(OCCC(=O)N(C)CCC#N)c1C | 0.666
CC(C)(C(=O)NCC1CC1)c1ccccc1F | -5.47
C1CC1c1nsc(N2CCN(C3CC3)CC2)n1 | -16.4
Cc1nc(CN2C[C@@H]3CN(C(=O)c4cnccn4)C[C@@H]3C2=O)cs1 | -74.5
Cc1nc2c(c(NCC(O)c3ccccc3Cl)n1)CCNCC2 (configuration not stated) | -2.88
COC(=O)CNC(=O)c1ccc(OC2CCN(S(C)(=O)=O)CC2)c(Cl)c1 | -4.52
Cn1ccnc1SCCNC(=O)CC1CCc2ccccc21 (configuration not stated) | -3.05
Cc1cnc(C(=O)N2CCCC(Cn3cc(CC(C)C)nn3)C2)cn1 (configuration not stated) | 1.33
CC(C)c1ccc(C#N)c(N2CC(C)(C)[C@@](C)(O)C2)n1 | 2.71

SMILES | cytotoxicity at 10 µM [%]
CC(C)CN1CC2(CCN(C(=O)c3cnccn3)CC2)CC1=O | 2.46
Cc1ccsc1[C@@H]1CCN(C(=O)CCc2n[nH]c(C)c2C)C[C@H]1O | 7.04
Cn1nnnc1SCCNC(=O)C1CCN(C(=O)C2CCCC2)CC1 | -11.8
CC(C)(CNC1CCCN(Cc2ccccc2F)C1)CN1CCOCC1 (configuration not stated) | 6.21
CCc1cc(CN(C)C(=O)c2cc(=O)[nH]c(=O)[nH]2)on1 | 8.71
COc1cc(-c2nc3c([nH]2)CCCNC3=O)cc(OC)c1OC | 9.62
O=S(=O)(NCCNc1ccc(-n2cccn2)nn1)c1ccccc1 | -8.55
CCCOCC1CCN(C(=O)c2cnc(-c3csc(C)n3)nc2O)C1 (configuration not stated) | 5.25
Cc1ncsc1C(=O)N1CCc2[nH]nc(-c3ccc4c(c3)OCO4)c2C1 | -141
COc1ccc(C(=O)N2CCN(C(=O)c3csc(C(C)C)n3)CC2)cc1 | -10.4
Oc1cc(CCC2CCCCN2)cc(-c2ccncc2)c1 (configuration not stated) | -12.7
Cc1cc(N2CCCCCC2)n2nc(C)c(C)c2n1 | -6.23
CN(CCO)C(=O)c1coc(CN2CCN(c3ccccc3F)CC2)n1 | 15.7
Cc1nc(C)n(CC2CCCN2Cc2ncc(-c3ccccc3)o2)n1 (configuration not stated) | -4.92
c1cc(CCN2CCN(c3ccc4nncn4n3)CC2)ccn1 | 4.76
Cc1ccc(C(O)CNC(=O)NCc2csc(C)n2)cc1 (configuration not stated) | -5.13
Cc1ccccc1C1(C(=O)NCCN2CCOCC2)CCOCC1 | -3.07
CCc1[nH]ncc1C(=O)N1CCCN(Cc2nccn2C(C)C)CC1 | -8.92
CC(C)CNC(=O)NC(=O)C(C)Nc1cccc(CN2CCOC2=O)c1 (configuration not stated) | -3.37
COCC(c1cccc(C(F)(F)F)c1)N(C)C(=O)c1cccnc1 (configuration not stated) | -5.28
CCC1CN(Cc2cccc(C(=O)N(C)C)c2)CCN1CCOC (configuration not stated) | -2.99
Cc1nn(C)c(C)c1CC(=O)NCc1ccnc(N2CCOCC2)c1 | -14.7
CC(C)c1nc2n(n1)CC(NCc1ncc(C(C)(C)C)o1)CC2 (configuration not stated) | -17.8

SMILES | cytotoxicity at 10 µM [%]
O=C(NCCn1ccnc1)N1CCN(Cc2cccnc2)CC1 | -4.64
Cc1cccc(C(=O)N2CCCN(Cc3cscn3)CC2)c1 | -18.1
CCc1n[nH]c(C2CN(C(=O)c3ccnc(N(C)C)c3)CCO2)n1 (configuration not stated) | 6.66
Cc1ccccc1-c1noc(CN2CC(n3cccn3)C2)n1 | -4.21
Cn1cnnc1C1CCCN(C(=O)NCc2ccccc2)C1 (configuration not stated) | -14
O=C(CCNC(=O)c1ccoc1)NCc1ccccc1F | 1.76
COc1ccc(CNCC(C)Oc2ccccn2)cc1Br (configuration not stated) | -10.2
c1nc2n(c1CN1CCCCC1)CCN(C1CCOC1)CC2 (configuration not stated) | -152
N#Cc1ccc(CNCC2(c3ccccc3)CCOCC2)cc1 | 8.78
CCn1ncc2c1C(COC)N(C(=O)c1ccc3c(c1)OCO3)CC2 (configuration not stated) | 8.1
Cc1ccc(CN2CCc3ncnc(OC(C)C)c3CC2)s1 | 22.8
CC(=O)N1CCC2(CC1)CN(CC(C)C)CC21CCNC1=O (configuration not stated) | -1.07
Cc1nnc(N2C[C@H](OCC3CCCC3)[C@H]3OCCC[C@H]32)s1 | 5.16
O=C1COC2(CCN(C(=O)c3ccoc3)CC2)CN1Cc1ccccn1 | -1.11
NC(=O)COc1ccc(CNCc2ccc(F)c(F)c2)cc1 | -15.2
Fc1cnccc1CN1CCC2(CCN2c2ncccn2)C1 (configuration not stated) | -111
O=C(c1ccc[nH]1)N1CCO[C@]2(CCC[C@@H]2COc2cccnc2)C1 | 9.46
CS(=O)(=O)N1C[C@H]2CC[C@@H](C1)N(C(=O)CCc1ccsc1)C2 | 14.3
Nc1ccnc(N2C[C@H]3CC[C@@H](C2)N(CC2CCC2)C3=O)n1 | -0.253
COC1C[C@@H]2CN(C(=O)Cc3ccc(C)s3)C[C@@H]2C1 (some centres not stated) | 3.53
